# Legend:
# [1] = Drug level treated with 9-[4-(1,2-Diphenyl-but-1-enyl)-phenylcarbamoyl]-nonanoic acid 3-{2-acetoxy-5-[((S)-1,2,3-trimethoxy-10-methylsulfanyl-9-oxo-5,6,7,9-tetrahydro-benzo[a]heptalen-7-ylcarbamoyl)-methylcarbamoyloxymethyl]-phenyl}-propyl ester assessed as porcine pancreas lipase type 2-mediated compound formation in presence of pH 7 phosphate buffer by reversed-phase HPLC; format: ADME, Sus scrofa; conditions: pig
# In short: (§1)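 Analytical-scale incubation was run overnight in 15:85 DMSO/phosphate buffer (20 mM, pH 7) with 1% n-BuOH and porcine pancreatic lipase. Starting-material hydrolysis and released products were quantified by reversed-phase HPLC.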
# [2] = Drug level treated with 4-{3-[4-(1,2-Diphenyl-but-1-enyl)-phenylcarbamoyl]-propyldisulfanyl}-butyric acid 3-{2-acetoxy-5-[((S)-1,2,3-trimethoxy-10-methylsulfanyl-9-oxo-5,6,7,9-tetrahydro-benzo[a]heptalen-7-ylcarbamoyl)-methylcarbamoyloxymethyl]-phenyl}-propyl ester assessed as Celite-supported formulation of Pseudomonas cepacia lipase PS-mediated compound formation in presence of pH 7 phosphate buffer by reversed-phase HPLC; format: ADME
# [3] = tested on: HepG2; assay: Antiproliferative activity against human HepG2 cells assessed as reduction in cell number incubated for 72 hrs; format: functional; conditions: HepG2, 72 h
# [4] = tested on: HeLa; assay: Antiproliferative activity against human HeLa cells assessed as reduction in cell number incubated for 72 hrs; format: functional
# [5] = Stability assessed as Celite-supported formulation of Pseudomonas cepacia lipase PS-mediated drug hydrolysis in presence of pH 7 phosphate buffer by reversed-phase HPLC; format: ADME; conditions: read-out: Drug degradation
# [6] = Colloidal stability of the compound in nanoparticle form at 0.5 mg/mL at acidic pH conditions; format: physicochemical
# In short: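 Zeta potential was measured against pH at 0.5 mg/mL nanoparticle concentration and fixed ionic strength (1 mM KCl). pH was adjusted across 2–12 with 0.1 M NaOH or HCl. Hydrodynamic diameter was also followed over the same range.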
# [7] = Self-assembling property assessed as zeta potential by dynamic light scattering method; format: physicochemical
# [8] = Drug metabolism assessed as Celite-supported formulation of Pseudomonas cepacia lipase PS-mediated 4-((4-(4-(1,2-diphenylbut-1-enyl)phenylamino)-4-oxobutyl)disulfanyl)butanoic acid formation in presence of pH 7 phosphate buffer by reversed-phase HPLC; format: ADME
# [9] = Self-assembling property assessed as hydrodynamic diameter by dynamic light scattering method; format: physicochemical
# [10] = Colloidal stability of the compound in nanoparticle form in Ph 7 PBS at 0.5 mg/mL in presence of 10 to 100 mM KCl; format: physicochemical; conditions: buffer
# In short: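 Nanoparticles were held at 0.5 mg/mL in PBS buffered to pH 7.4, with KCl at 0, 10, 25, 50 and 100 mM. Zeta potential and hydrodynamic diameter were recorded at each ionic strength.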
# [11] = Self-assembling property assessed as polydispersity index by dynamic light scattering method; format: physicochemical
# [12] = Drug metabolism assessed as Celite-supported formulation of Pseudomonas cepacia lipase PS-mediated 2-Amino-N-((S)-1,2,3-trimethoxy-10-methylsulfanyl-9-oxo-5,6,7,9-tetrahydro-benzo[a]heptalen-7-yl)-acetamide trifluoroacetic acid formation in presence of pH 7 phosphate buffer by reversed-phase HPLC; format: ADME
# [13] = tested on: MCF7; assay: Antiproliferative activity against human MCF7 cells assessed as reduction in cell number incubated for 72 hrs; format: functional; conditions: MCF7, 72 h
# [14] = Stability assessed as porcine pancreas lipase type 2-mediated drug hydrolysis in presence of pH 7 phosphate buffer by reversed-phase HPLC; format: ADME, Sus scrofa; conditions: pig, porcine pancreas lipase type 2, pH 7; read-out: Drug degradation; in short: as §1
# [15] = Drug metabolism assessed as porcine pancreas lipase type 2-mediated 10-(4-(1,2-diphenylbut-1-enyl)phenylamino)-10-oxodecanoic acid formation in presence of pH 7 phosphate buffer by reversed-phase HPLC; format: ADME, Sus scrofa; conditions: pig; in short: as §1
GI50 [3] [µM],GI50 [4] [µM],metabolised [5] [%],Stability [6],Activity [7] [mV],Drug metabolism [8],Activity [9] [nm],Stability [10],Activity_index [11],Drug metabolism [12],GI50 [13] [µM],metabolised [14] [%],Drug metabolism [15],Compound,Drug uptake [1],Drug uptake [2]
,,,,,,,,,,,,,COc1cc2c(c(OC)c1OC)-c1ccc(SC)c(=O)cc1[C@@H](NC(=O)CN)CC2,Active,Active
28.2,> 30,,,,,,,,,,,,CC/C(=C(\c1ccccc1)c1ccc(N)cc1)c1ccccc1,Active,Active
> 30,2.8,88,Unstable,-46.47,Metabolite_Detected,344,Stable,0.147,Metabolite_Detected,0.71,,,CC/C(=C(\c1ccccc1)c1ccc(NC(=O)CCCSSCCCC(=O)OCCCc2cc(COC(=O)NCC(=O)N[C@H]3CCc4cc(OC)c(OC)c(OC)c4-c4ccc(SC)c(=O)cc43)ccc2OC(C)=O)cc1)c1ccccc1,,
> 30,4.2,,Unstable,-33.51,,412.9,Stable,0.17,,0.87,85,Metabolite_Detected,CC/C(=C(\c1ccccc1)c1ccc(NC(=O)CCCCCCCCC(=O)OCCCc2cc(COC(=O)NCC(=O)N[C@H]3CCc4cc(OC)c(OC)c(OC)c4-c4ccc(SC)c(=O)cc43)ccc2OC(C)=O)cc1)c1ccccc1,,
> 30,> 30,,,,,,,,,> 30,,,CC/C(=C(\c1ccccc1)c1ccc(NC(=O)CCCSSCCCC(=O)O)cc1)c1ccccc1,,
25.6,> 30,,,,,,,,,> 30,,,CC/C(=C(\c1ccccc1)c1ccc(NC(=O)CCCCCCCCC(=O)O)cc1)c1ccccc1,Active,

# — ChEMBL document CHEMBL4339225, “Self-assembling Releasable Thiocolchicine-Diphenylbutenylaniline Conjugates” (ACS Med Chem Lett, 2019)
